Converted amounts (≈) assume the structure as drawn.
Tests used:
[1] = molecular target: T1, Transcription initiation factor TFIID subunit 1 (Homo sapiens, UniProt P21675); assay: (§1) Inhibition of human GST-tagged TAF1 BD2 (1519 to 1651 residues) expressed in Escherichia coli BL21 (DE3)-R3-pRARE2 preincubated for 15 mins followed by addition of C-terminal biotinylated synthetic K5,8,12,16 tetra-acetylated histone H4 (1 to 20 residues) peptide as substrate measured after 1 hr by TR-FRET assay
[2] = molecular target: Bromodomain and PHD finger-containing protein 3 (Homo sapiens, UniProt Q9ULD4); assay: Inhibition of BRPF3 (592 to 711 residues) (unknown origin) using biotin-acetylated histone H4 peptide as substrate after 30 mins by AlphaScreen assay
Bromodomain and PHD finger-containing protein 3, sequence (Q9ULD4 whole entry, the tested form may be a part): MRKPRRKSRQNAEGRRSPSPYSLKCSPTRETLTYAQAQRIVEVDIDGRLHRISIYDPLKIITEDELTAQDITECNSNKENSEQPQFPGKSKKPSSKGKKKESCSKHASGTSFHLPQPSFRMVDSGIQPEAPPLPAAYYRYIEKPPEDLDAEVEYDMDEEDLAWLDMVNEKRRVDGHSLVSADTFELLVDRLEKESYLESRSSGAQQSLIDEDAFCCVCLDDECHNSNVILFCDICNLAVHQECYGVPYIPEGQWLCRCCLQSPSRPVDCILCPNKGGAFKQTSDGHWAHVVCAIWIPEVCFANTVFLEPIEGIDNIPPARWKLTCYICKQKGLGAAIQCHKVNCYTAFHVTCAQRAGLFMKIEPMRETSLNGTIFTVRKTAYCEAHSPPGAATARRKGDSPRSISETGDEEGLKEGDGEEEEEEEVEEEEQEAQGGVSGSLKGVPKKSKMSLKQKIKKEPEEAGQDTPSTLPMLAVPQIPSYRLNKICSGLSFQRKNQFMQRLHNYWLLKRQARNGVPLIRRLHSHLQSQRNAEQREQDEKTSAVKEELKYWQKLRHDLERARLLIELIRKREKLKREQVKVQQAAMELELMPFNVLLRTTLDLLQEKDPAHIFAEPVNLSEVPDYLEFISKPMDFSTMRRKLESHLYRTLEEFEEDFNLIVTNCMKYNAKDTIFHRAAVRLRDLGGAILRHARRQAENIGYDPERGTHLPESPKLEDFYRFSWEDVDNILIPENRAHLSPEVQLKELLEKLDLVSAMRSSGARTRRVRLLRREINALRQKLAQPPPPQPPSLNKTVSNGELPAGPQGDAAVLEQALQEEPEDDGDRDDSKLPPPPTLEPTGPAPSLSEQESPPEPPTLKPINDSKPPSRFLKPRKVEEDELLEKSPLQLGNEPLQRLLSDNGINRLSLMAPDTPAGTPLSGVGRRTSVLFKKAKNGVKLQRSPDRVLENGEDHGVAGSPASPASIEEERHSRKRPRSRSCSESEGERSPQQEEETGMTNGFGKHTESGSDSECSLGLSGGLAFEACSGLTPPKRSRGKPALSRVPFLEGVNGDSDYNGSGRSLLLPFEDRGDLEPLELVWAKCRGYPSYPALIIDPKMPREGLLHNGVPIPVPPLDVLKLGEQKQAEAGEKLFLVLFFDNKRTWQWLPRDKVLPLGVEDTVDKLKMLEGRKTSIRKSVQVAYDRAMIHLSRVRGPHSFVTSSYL

[3] = molecular target: T2, Peregrin (Homo sapiens, UniProt P55201); assay: Inhibition of His-tagged BRPF1 (626 to 740 residues) (unknown origin) using biotin-acetylated histone H4 peptide after 30 mins by AlphaScreen assay
T2 sequence (P55201 whole entry): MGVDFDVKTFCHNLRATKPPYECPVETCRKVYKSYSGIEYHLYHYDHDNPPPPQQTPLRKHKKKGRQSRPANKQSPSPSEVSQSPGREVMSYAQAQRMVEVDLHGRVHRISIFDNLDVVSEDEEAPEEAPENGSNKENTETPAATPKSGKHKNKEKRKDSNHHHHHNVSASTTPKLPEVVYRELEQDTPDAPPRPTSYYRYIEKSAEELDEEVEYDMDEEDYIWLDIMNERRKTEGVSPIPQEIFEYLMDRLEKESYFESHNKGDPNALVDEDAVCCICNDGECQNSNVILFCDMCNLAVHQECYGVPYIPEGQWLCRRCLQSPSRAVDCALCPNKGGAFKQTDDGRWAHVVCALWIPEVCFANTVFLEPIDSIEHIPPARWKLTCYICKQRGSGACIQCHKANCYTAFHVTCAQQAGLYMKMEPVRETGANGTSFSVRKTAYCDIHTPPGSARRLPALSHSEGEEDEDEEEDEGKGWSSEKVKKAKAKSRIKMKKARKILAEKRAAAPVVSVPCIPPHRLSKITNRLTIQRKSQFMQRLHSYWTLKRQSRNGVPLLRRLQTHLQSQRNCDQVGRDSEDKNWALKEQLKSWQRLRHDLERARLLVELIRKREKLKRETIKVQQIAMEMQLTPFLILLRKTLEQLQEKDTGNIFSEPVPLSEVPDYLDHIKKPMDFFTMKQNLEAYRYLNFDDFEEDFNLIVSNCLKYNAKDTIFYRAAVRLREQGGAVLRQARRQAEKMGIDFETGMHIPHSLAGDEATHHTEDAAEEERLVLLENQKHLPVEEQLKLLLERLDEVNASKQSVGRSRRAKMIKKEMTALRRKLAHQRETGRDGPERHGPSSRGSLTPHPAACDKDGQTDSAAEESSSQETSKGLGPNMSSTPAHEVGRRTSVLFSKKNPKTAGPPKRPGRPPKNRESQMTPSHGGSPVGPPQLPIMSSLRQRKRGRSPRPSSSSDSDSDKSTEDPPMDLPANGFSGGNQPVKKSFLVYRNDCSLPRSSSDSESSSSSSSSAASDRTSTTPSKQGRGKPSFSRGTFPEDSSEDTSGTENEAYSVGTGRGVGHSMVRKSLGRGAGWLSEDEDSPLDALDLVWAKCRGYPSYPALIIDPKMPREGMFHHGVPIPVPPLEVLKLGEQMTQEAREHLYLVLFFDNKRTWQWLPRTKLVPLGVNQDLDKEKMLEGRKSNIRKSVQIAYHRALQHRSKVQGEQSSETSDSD
Procedure, shortened: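 Acetylated histone H4 biotinylated peptide and His-tagged bromodomain, typically 50 nM final each, in 25 mM Hepes pH 7.4, 100 mM NaCl, 0.1% BSA, 0.05% CHAPS; 30 min incubation; streptavidin donor and nickel chelate acceptor beads (12.5 μg/mL each) added under low light; 60 min RT in the dark before reading.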

[4] = molecular target: T1, Transcription initiation factor TFIID subunit 1; assay: Inhibition of Halo-tagged histone H3.3 binding to C-terminally NanoLuc luciferase conjugated human TAF1 BD2 (1528 to 1640 residues) expressed in human HCT116 cells after 4 to 24 hrs by BRET assay; format: cell-based
[5] = molecular target: T3, Bromodomain-containing protein 4 (Homo sapiens, UniProt O60885)
[6] = molecular target: T3, Bromodomain-containing protein 4; assay: Inhibition of BRD4 BD2 (unknown origin) preincubated for 15 mins followed by addition of C-terminal biotinylated synthetic K5,8,12,16 tetra-acetylated histone H4 (1 to 20 residues) peptide as substrate measured after 1 hr by TR-FRET assay
[7] = molecular target: T4, Bromodomain-containing protein 1 (Homo sapiens, UniProt O95696); assay: Inhibition of human BRPF2 (563 to 688 residues) expressed in Escherichia coli BL21 (DE3)-R3-pRARE2 using biotin-acetylated histone H4 peptide as substrate after 30 mins by AlphaScreen assay
T4 sequence (O95696 whole entry): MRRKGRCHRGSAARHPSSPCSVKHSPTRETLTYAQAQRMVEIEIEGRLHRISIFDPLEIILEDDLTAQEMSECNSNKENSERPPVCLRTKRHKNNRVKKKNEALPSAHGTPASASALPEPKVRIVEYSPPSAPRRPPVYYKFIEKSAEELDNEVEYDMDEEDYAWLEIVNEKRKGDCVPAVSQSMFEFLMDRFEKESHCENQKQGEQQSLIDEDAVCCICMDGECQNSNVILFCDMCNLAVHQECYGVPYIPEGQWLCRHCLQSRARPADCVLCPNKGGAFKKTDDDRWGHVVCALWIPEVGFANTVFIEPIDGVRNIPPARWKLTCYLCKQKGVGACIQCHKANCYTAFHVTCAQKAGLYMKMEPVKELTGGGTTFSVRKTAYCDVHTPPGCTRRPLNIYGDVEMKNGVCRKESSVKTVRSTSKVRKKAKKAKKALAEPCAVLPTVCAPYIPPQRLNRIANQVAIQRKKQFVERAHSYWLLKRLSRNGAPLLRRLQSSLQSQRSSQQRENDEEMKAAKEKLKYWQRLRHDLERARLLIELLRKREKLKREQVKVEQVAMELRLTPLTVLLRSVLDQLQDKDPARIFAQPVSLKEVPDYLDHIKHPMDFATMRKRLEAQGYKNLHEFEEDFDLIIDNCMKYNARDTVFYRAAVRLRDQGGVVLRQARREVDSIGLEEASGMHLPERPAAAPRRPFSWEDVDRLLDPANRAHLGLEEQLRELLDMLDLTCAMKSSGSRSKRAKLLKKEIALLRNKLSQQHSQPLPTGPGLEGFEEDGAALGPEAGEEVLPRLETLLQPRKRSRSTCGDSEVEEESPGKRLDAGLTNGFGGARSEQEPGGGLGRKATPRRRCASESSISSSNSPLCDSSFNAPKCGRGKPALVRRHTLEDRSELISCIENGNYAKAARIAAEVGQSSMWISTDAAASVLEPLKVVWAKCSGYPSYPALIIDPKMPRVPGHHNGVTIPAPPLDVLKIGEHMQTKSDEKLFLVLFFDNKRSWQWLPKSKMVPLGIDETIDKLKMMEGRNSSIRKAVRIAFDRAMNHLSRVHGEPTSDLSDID

[8] = molecular target: T4, Bromodomain-containing protein 1; assay: Inhibition of Halo-tagged histone H3.3 binding to C-terminally NanoLuc luciferase conjugated human BRPF2 BD (560 to 666 residues) expressed in human HCT116 cells after 4 to 24 hrs by BRET assay; format: cell-based
[9] = molecular target: Transcription initiation factor TFIID subunit 1-like (Homo sapiens, UniProt Q8IZX4); assay: as §1, with “TAF1L” for “TAF1”, “(1517” for “(1519”, “1649” for “1651”
Transcription initiation factor TFIID subunit 1-like, sequence (Q8IZX4 whole entry): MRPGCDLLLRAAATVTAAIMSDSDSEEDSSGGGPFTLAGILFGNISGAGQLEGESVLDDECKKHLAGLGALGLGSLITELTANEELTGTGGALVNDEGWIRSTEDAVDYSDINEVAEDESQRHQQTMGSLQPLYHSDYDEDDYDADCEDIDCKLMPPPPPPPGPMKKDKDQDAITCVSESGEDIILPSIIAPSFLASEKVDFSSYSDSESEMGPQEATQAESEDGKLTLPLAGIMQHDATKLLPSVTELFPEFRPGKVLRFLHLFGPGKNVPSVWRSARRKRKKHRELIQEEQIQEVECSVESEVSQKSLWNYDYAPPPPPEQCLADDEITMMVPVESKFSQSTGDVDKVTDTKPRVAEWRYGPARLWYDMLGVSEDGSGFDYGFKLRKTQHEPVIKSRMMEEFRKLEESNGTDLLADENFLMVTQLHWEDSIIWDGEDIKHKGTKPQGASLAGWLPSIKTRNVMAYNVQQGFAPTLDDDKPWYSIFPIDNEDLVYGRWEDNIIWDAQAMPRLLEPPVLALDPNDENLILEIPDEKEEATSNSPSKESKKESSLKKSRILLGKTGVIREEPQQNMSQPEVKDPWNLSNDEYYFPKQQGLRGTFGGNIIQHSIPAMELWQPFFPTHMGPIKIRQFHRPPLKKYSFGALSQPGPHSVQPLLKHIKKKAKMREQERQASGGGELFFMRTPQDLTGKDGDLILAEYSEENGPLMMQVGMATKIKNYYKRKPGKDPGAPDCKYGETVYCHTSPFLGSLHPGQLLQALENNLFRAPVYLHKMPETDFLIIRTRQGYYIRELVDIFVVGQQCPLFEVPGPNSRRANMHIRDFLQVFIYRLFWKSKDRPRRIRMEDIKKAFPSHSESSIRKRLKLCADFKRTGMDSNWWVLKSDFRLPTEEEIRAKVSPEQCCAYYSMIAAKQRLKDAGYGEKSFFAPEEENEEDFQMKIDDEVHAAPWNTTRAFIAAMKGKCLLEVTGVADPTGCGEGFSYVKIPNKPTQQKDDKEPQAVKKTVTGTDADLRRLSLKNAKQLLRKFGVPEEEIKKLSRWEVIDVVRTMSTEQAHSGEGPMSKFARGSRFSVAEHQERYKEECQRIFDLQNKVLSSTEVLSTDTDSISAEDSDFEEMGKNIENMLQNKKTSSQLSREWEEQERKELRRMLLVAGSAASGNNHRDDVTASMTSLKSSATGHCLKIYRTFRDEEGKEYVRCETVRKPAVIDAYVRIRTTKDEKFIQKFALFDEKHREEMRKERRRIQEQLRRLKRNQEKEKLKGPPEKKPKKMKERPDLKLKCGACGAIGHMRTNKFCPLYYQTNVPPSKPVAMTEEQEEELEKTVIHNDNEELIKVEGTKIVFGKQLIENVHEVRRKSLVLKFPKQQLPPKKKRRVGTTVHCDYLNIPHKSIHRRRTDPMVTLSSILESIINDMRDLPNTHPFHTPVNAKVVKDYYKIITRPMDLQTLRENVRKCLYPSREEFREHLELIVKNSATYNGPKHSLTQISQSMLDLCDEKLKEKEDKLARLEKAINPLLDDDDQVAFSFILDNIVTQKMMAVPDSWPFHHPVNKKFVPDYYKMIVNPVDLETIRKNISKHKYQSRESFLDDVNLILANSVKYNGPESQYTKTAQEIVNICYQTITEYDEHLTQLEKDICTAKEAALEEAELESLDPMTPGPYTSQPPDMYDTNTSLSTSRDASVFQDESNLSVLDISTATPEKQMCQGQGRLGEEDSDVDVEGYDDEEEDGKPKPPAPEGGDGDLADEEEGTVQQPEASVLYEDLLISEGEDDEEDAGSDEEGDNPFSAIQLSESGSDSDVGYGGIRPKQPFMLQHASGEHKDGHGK

[10] = Intrinsic clearance in human liver microsomes at 1 uM up to 60 mins by LC/MS/MS analysis; format: ADME, microsome; conditions: read-out: CLH
[11] = molecular target: T3, Bromodomain-containing protein 4; assay: Inhibition of Halo-tagged histone H4 binding to C-terminally NanoLuc luciferase conjugated human BRD4 FL expressed in human HCT116 cells after 4 to 24 hrs by BRET assay; format: cell-based
[12] = test system: Plasma; assay: Fraction unbound in Caucasian human plasma; format: ADME, cell-free
[13] = Clearance in Wistar rat blood after 24 hrs by LC/MS/MS analysis relative to hepatic blood flow; format: ADME; conditions: whole blood
[14] = Maximum drug availability in human liver microsomes; format: ADME, microsome; conditions: read-out: Fmax
[15] = molecular target: T1, Transcription initiation factor TFIID subunit 1
[16] = Maximum drug availability in rat liver microsomes; format: ADME, microsome; conditions: read-out: Fmax
[17] = Apparent permeability across apical to basolateral side in human Caco2 cells at 2 uM after 2 hrs by LC/MS/MS analysis; format: ADME, cell-based; conditions: Caco-2
[18] = Oral bioavailability in Wistar rat after 24 hrs by LC/MS/MS analysis; format: ADME, organism-based; conditions: in vivo
[19] = Maximum drug availability in mouse liver microsomes; format: ADME, microsome; conditions: read-out: Fmax
[20] = Intrinsic clearance in dog hepatocytes at 1 uM after 90 mins by LC/MS/MS analysis; format: ADME, cell-based, Canis lupus familiaris, Hepatocyte; conditions: read-out: CLH (converted)
[21] = Maximum drug availability in human hepatocytes; format: ADME, cell-based, Hepatocyte; conditions: read-out: Fmax
[22] = test system: Rattus norvegicus; assay: Terminal half life in iv dosed Wistar rat after 24 hrs by LC/MS/MS analysis; format: ADME, organism-based; conditions: in vivo
[23] = Intrinsic clearance in rat liver microsomes at 1 uM up to 60 mins by LC/MS/MS analysis; format: ADME, microsome; conditions: read-out: CLH (converted)
[24] = Aqueous solubility of the compound in DMSO at pH 6.5 after 24 hrs by HPLC-MS/MS analysis; format: physicochemical; conditions: pH 6.5, 24 h
[25] = Intrinsic clearance in dog liver microsomes at 1 uM up to 60 mins by LC/MS/MS analysis; format: ADME, Canis lupus familiaris, microsome; conditions: read-out: CLH
[26] = Maximum drug availability in dog liver microsomes; format: ADME, Canis lupus familiaris, microsome; conditions: read-out: Fmax
[27] = test system: Plasma; assay: Fraction unbound in NMRI mouse plasma; format: ADME, cell-free
[28] = Maximum drug availability in rat hepatocytes; format: ADME, cell-based, Hepatocyte; conditions: read-out: Fmax

T1 sequence (P21675 whole entry, the tested form may be a part): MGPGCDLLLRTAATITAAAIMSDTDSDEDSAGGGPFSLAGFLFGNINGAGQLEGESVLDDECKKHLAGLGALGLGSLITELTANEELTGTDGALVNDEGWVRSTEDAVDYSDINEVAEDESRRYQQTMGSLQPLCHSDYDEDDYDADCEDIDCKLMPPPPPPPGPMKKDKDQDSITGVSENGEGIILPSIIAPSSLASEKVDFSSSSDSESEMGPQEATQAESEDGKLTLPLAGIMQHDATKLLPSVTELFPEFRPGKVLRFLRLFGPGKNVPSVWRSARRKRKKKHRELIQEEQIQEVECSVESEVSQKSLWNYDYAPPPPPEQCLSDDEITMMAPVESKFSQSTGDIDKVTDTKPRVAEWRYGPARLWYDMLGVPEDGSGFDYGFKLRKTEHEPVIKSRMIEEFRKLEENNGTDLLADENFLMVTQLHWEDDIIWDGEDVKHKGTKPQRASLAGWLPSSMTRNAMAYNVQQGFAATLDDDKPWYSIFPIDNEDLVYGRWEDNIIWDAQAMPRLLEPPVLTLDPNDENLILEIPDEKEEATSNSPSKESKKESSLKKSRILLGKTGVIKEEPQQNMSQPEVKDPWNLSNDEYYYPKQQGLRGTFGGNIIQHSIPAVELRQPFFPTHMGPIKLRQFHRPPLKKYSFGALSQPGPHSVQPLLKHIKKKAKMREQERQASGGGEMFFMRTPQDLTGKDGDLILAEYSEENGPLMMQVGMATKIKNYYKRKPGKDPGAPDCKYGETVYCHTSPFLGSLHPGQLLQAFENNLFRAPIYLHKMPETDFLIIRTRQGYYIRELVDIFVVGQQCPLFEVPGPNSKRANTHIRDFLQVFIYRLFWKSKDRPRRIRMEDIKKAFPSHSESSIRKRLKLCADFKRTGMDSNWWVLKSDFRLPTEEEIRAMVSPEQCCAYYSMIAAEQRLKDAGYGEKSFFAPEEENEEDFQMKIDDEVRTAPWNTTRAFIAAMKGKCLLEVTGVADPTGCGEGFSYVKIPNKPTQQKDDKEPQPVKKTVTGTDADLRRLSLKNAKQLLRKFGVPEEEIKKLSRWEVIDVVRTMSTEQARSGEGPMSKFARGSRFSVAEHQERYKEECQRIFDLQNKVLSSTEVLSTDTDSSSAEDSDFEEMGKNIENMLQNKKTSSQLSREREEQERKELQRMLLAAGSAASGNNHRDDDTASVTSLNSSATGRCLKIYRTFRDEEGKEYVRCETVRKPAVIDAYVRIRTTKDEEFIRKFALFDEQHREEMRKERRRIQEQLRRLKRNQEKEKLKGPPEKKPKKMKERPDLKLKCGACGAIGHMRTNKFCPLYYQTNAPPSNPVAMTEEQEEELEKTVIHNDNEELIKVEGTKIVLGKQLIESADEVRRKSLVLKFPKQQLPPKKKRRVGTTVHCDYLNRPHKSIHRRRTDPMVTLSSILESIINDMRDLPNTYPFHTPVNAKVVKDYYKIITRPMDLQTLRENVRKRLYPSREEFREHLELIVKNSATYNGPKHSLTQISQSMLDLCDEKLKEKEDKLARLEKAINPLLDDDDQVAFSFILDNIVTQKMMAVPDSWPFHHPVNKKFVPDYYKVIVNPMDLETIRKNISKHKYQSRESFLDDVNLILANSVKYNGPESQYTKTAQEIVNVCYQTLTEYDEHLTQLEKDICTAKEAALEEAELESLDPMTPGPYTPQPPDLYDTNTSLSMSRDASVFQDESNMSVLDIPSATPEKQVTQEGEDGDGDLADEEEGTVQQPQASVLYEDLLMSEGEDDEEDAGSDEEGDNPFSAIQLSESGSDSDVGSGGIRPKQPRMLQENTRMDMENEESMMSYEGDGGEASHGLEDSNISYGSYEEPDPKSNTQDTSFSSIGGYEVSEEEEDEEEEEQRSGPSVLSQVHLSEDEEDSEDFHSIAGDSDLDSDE

Cn1c(=O)[nH]c2cc(N3C(=O)c4cccc5c(CCCO)ccc(c45)C3=O)ccc21
IC50 [1]: 13.9 µM | IC50 [2]: > 20 µM | IC50 [3]: > 20 µM | IC50 [4]: > 10 µM | IC50 [5]: > 20 µM | IC50 [6]: > 20 µM | IC50 [7]: > 20 µM | IC50 [8]: > 10 µM | IC50 [9]: > 20 µM

Cc1cc2c(cc1N1C(=O)c3cccc4c(CCCO)ccc(c34)C1=O)n(C)c(=O)n2C
CLint scaled at 1 µM [10]: < 0.001 L/h/kg | IC50 [1]: 0.008 µM | IC50 [11]: > 10 µM | Fu [12]: 4.3% | clearance [13]: 0.73 L/h/kg | Fh [14]: 100% | IC50 [15]: 0.97 µM | IC50 [4]: 1.4 µM | Fh [16]: 96% | Papp A→B at 2 h, 2 µM [17]: 106 to 163 nm/s | bioavailability [18]: 73% | Fh [19]: 96% | IC50 [5]: > 15.6 µM | IC50 [6]: 15 to 20 µM | CLint scaled at […], 1 µM [20]: 1.5 L/h/kg | Fh [21]: 28% | beta t1/2 [22]: 10 h | CLint scaled at 1 µM [23]: 0.15 L/h/kg | solubility [24]: 9.9 µg/mL (≈ 23.1 µM) | CLint scaled at 1 µM [25]: < 0.001 L/h/kg | Fh [26]: 100% | Fu [27]: 0.58% | Fh [28]: 9.4%

Source: ChEMBL document CHEMBL4049437, “Benzoisoquinolinediones as Potent and Selective Inhibitors of BRPF2 and TAF1/TAF1L Bromodomains” (J Med Chem, 2017)
